Consider three compounds from ChEMBL document CHEMBL4354865 (J Med Chem, 2020).

pIC50, pKd: −log10 of the molar value. Activity calls are given as the source filed them. No cut-off for these calls is given here. Bounds are passed on as bounds.

Data set [1] can be described thus: Inhibition of CYP3A in rat liver microsomes assessed as reduction in aminopyrine N-demethylase activity preincubated for 3 mins followed by NADPH addition and measured after 15 mins by iodometric titration method. In kind it is ADME. The method in brief:
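IC50 derived by fitting concentration–response curves for inhibition of aminopyrine N-demethylase activity, with ketoconazole run as the reference CYP3A inhibitor.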
A general note: Liver microsomes are vesicles of endoplasmic reticulum, rich in cytochrome P450 enzymes.

For data set [2], the target named is T1, Indoleamine 2,3-dioxygenase 1 (Homo sapiens, UniProt P14902). The data set can be described thus: Binding affinity to NT650-NHS fluorophore-labeled recombinant human N-terminal His-tagged IDO1 expressed in Escherichia coli measured after 10 mins by microscale thermophoresis assay. Background: MST reads how a fluorescent partner responds to local heating, with and without ligand.
Target sequence in this assay (P14902 whole entry): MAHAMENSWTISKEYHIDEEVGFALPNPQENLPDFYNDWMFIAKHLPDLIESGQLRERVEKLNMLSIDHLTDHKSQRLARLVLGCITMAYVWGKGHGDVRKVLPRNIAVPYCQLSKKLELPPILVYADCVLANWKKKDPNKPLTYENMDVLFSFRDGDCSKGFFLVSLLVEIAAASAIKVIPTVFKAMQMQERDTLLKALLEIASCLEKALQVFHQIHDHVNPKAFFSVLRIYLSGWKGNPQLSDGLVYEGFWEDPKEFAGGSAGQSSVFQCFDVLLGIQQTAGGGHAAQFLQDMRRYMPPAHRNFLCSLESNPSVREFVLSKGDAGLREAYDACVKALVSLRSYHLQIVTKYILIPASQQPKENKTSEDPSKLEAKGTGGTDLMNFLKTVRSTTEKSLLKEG

Data set [3] deals with Mus musculus. The data set is described as follows: In vivo inhibition of IDO1 in BALB/c mouse assessed as reduction in L-kyn level at 10 mg/kg, iv measured up to 30 mins by LC-HRMS analysis. In kind it is functional, organism-based. The method in brief:
(§1)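 After a single 10 mg/kg i.v. dose in mice, plasma L-Kyn was measured at 0, 2, 5, 15 and 30 min and at 8 h post-injection, and compared with basal level.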

Data set [4] in a line: Inhibition of CYP450 in rat liver microsomes assessed as reduction in aminopyrine N-demethylase activity preincubated for 3 mins followed by NADPH addition and measured after 15 mins by iodometric titration method. In kind it is ADME. The method in brief:
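CYP inhibition read by aminopyrine N-demethylase activity, with IC50 determined from concentration–response curves. Ketoconazole (CYP3A inhibitor) served as reference.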

Data set [5] relates to Mus musculus. The data set can be described thus: In vivo inhibition of IDO1 in BALB/c mouse assessed as reduction in L-kyn level at 10 mg/kg, iv measured after 8 hrs by LC-HRMS analysis. In kind it is functional, organism-based. The method in brief: as §1
A short description of data set [6]: Drug metabolism in CD-1 mouse liver microsomes assessed as benzimidazole oxidation at 50 uM measured after 1 hr by LC-HRMS analysis. In kind it is ADME, Microsome.
A short description of data set [7]: Drug metabolism in CD-1 mouse liver microsomes assessed as oxidative N-dealkylation at 50 uM measured after 1 hr by LC-HRMS analysis. In kind it is ADME, Microsome.
A short description of data set [8]: Metabolic stability in CD-1 mouse liver microsomes assessed as parent compound remaining at 50 uM measured after 1 hr in presence of NADPH generating system by UV-LC/MS analysis. Conditions: read-out: Stability. In kind it is ADME, Microsome. The method in brief:
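Mouse liver microsomes activated with NADPH. Residual parent compound was measured after 1 h incubation.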

Data set [9] addresses T1, Indoleamine 2,3-dioxygenase 1. The data set can be described thus: Selectivity ratio of IC50 for IDO1 in IFNgamma-stimulated human DAN-G cells to IC50 for IDO1 in IFNgamma-stimulated human HepG2 cells.
Target sequence in this assay (P14902 whole entry, looked up): as the sequence (P14902 whole entry) above
The target is the same in data set [10]. The data set is described as follows: Selectivity ratio of IC50 for IDO1 in IFNgamma-stimulated human DAN-G cells to IC50 for IDO1 in IFNgamma-stimulated human MCF7 cells.
Target sequence in this assay (P14902 whole entry, looked up): as the sequence (P14902 whole entry) above
The target is the same in data set [11]. The data set is described as follows: Selectivity ratio of IC50 for IDO1 in IFNgamma-stimulated human DAN-G cells to IC50 for IDO1 in IFNgamma-stimulated human LXF-289 cells.
Target sequence in this assay (P14902 whole entry, looked up): as the sequence (P14902 whole entry) above
Data set [12] shares this target. The data set is described as follows: Selectivity ratio of IC50 for IDO1 in IFNgamma-stimulated human DAN-G cells to IC50 for IDO1 in IFNgamma-stimulated human A375 cells.
Target sequence in this assay (P14902 whole entry, looked up): as the sequence (P14902 whole entry) above
Data set [13] has the same target. The data set can be described thus: Selectivity ratio of IC50 for IDO1 in IFNgamma-stimulated human DAN-G cells to IC50 for IDO1 in IFNgamma-stimulated human HeLa cells.
Target sequence in this assay (P14902 whole entry, looked up): as the sequence (P14902 whole entry) above
The target is the same in data set [14]. The data set can be described thus: Inhibition of IDO1 in IFNgamma-stimulated human DAN-G cells assessed as reduction in L-Kyn level measured after 48 hrs by HPLC analysis. In kind it is cell-based.
Target sequence in this assay (P14902 whole entry): as above
Data set [15] shares this target. The data set can be described thus: Inhibition of IDO1 in IFNgamma-stimulated human HepG2 cells assessed as reduction in L-Kyn level measured after 48 hrs by HPLC analysis. In kind it is cell-based.
Target sequence in this assay (P14902 whole entry): as above
Data set [16] has the same target. The data set is described as follows: Inhibition of IDO1 in IFNgamma-stimulated human MCF7 cells assessed as reduction in L-Kyn level measured after 48 hrs by HPLC analysis. In kind it is cell-based.
Target sequence in this assay (P14902 whole entry): as above
Data set [17] has the same target. The data set can be described thus: Inhibition of IDO1 in IFNgamma-stimulated human LXF-289 cells assessed as reduction in L-Kyn level measured after 48 hrs by HPLC analysis.
Target sequence in this assay (P14902 whole entry): as above
For data set [18] the target is unchanged. The data set can be described thus: Inhibition of IDO1 in IFNgamma-stimulated human HeLa cells assessed as reduction in L-Kyn level measured after 48 hrs by HPLC analysis. In kind it is cell-based.
Target sequence in this assay (P14902 whole entry): as above
For data set [19], the target named is Tryptophan 2,3-dioxygenase (Mus musculus, UniProt P48776). The data set is described as follows: Inhibition of mouse TDO transfected in P815 cells assessed as reduction in L-Kyn level measured after 16 hrs by HPLC analysis. In kind it is cell-based. An outline of the steps: (§2)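 P815 mastocytoma cells stably expressing mouse IDO1 (P1.IDO1) or TDO (P1.TDO) were treated with serial dilutions for 16 h. L-Kyn secreted into the culture supernatant was quantified by HPLC, and an IC50 was determined in each line.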

For data set [20], the target named is Indoleamine 2,3-dioxygenase 1 (Mus musculus, UniProt P28776). The data set is described as follows: Inhibition of mouse IDO1 transfected in P815 cells assessed as reduction in L-Kyn level measured after 16 hrs by HPLC analysis. In kind it is cell-based. The method in brief:
as §2

For data set [21], the target named is T1, Indoleamine 2,3-dioxygenase 1. The data set is described as follows: Inhibition of IDO1 in IFNgamma-stimulated human A375 cells assessed as reduction in L-Kyn level at 10 uM measured after 48 hrs by HPLC analysis relative to control. An outline of the steps: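 Screen in melanoma A375 cells, which express IDO1 when treated with recombinant human IFN-γ. Cells were left untreated or given 10 µM compound for 48 h. L-Kyn was then measured. Cell viability was also checked.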
Target sequence in this assay (P14902 whole entry, looked up): as the sequence (P14902 whole entry) above

Data set [22] is described as follows: Cytotoxicity against human A375 cells assessed as cell viability at 1 uM measured after 48 hrs by MTT assay relative to control. In kind it is cell-based, A-375. Conditions: read-out: Activity. The method in brief: (§3)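 A375 cells, unstimulated or stimulated with recombinant human IFN-γ, were left untreated or treated with 1 µM compound for 48 h. L-Kyn was measured by HPLC and cell viability was assessed.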

Data set [23] deals with T1, Indoleamine 2,3-dioxygenase 1. The data set is described as follows: Inhibition of IDO1 in IFNgamma-stimulated human A375 cells assessed as reduction in L-Kyn level at 1 uM measured after 48 hrs by HPLC analysis relative to control. An outline of the steps:
as §3

Data set [24] deals with Monocyte. The data set is described as follows: Cytotoxicity against PDAC patient derived monocytes assessed as reduction in cell viability at 30 uM measured after 24 hrs by Annexin-V APC/7-AAD staining based flow cytometric analysis. Conditions: human. The method in brief: (§4)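 Monocytes from healthy donors (n=3) and from PDAC patients (n=3) were treated for 24 h, with DMSO as control. Viability was normalized to untreated cells. Healthy-donor cells received a range of concentrations; PDAC cells received 30 µM.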
A general note: In flow cytometry, cells or beads pass a laser one at a time.

For data set [25], the system named is Monocyte. The data set is described as follows: Cytotoxicity against human monocytes assessed as reduction in cell viability at 30 uM measured after 24 hrs by Annexin-V APC/7-AAD staining based flow cytometric analysis. An outline of the steps: as §4
In data set [26] the target is T1, Indoleamine 2,3-dioxygenase 1. The data set is described as follows: Inhibition of IDO1 in PDAC patient derived suppressive monocytes co-cultured with human PBMC assessed as reduction in anti-CD3/anti-CD28-stimulated CD3+T cell proliferation at 30 uM preincubated for 4 days followed by co-culturing of monocytes and measured after 24 hrs by flow cytometric analysis.

Data set [27] relates to Monocyte. The data set is described as follows: Effect on anti-CD3/anti-CD28-stimulated CD3+T cell proliferation in PDAC patient derived non-suppressive monocytes co-cultured with human PBMC at 30 uM preincubated for 4 days followed by co-culturing of monocytes and measured after 24 hrs by flow cytometric analysis. In kind it is cell-based. The method in brief: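 PDAC patient monocytes (suppressive or non-suppressive) were pre-treated with 30 µM compound or DMSO, then co-cultured for 4 days with Cell Trace-labelled activated CD3+ T cells. T-cell proliferation was read from proliferation peaks and normalized to activated T cells cultured without myeloid cells. Data are mean ± SEM; Mann-Whitney test.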

Data set [28] in a line: Metabolic stability in CD-1 mouse liver microsomes assessed as parent compound remaining at 50 uM measured after 1 hr in presence of NADPH by UV-LC/MS analysis.
Data set [29] addresses T1, Indoleamine 2,3-dioxygenase 1. The data set can be described thus: Inhibition of IDO1 in IFNgamma-stimulated human A375 cells assessed as reduction in L-Kyn level measured after 48 hrs by HPLC analysis.
The nature of data set [30]: Half life in BALB/c mouse at 10 mg/kg, iv by LC-MS analysis. In kind it is ADME, organism-based. The settings on record: in vivo. An outline of the steps:
(§5)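 Mice received a single i.v. dose of 10 mg/kg. Serial blood samples were taken and PK parameters derived, including half-life, clearance, volume of distribution and Cmax.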

Data set [31] in a line: Volume of distribution in BALB/c mouse at 10 mg/kg, iv by LC-MS analysis. In kind it is ADME, organism-based. Conditions: in vivo. An outline of the steps:
as §5

A short description of data set [32]: Cmax in BALB/c mouse at 10 mg/kg, iv by LC-MS analysis. Conditions: in vivo. In kind it is ADME, organism-based. Also noted: dose 10 mg/kg, route intravenous. An outline of the steps:
as §5

For data set [33], the species on record is Mus musculus. The data set can be described thus: Selectivity ratio of IC50 for inhibition of mouse TDO transfected in P815 cells to IC50 for inhibition of mouse IDO1 transfected in P815 cells. In kind it is cell-based. An outline of the steps: as §2
Data set [34] relates to Mus musculus. The data set can be described thus: In vivo inhibition of IDO1 in BALB/c mouse assessed as reduction in L-kyn level at 10 mg/kg, iv measured up to 8 hrs by LC-HRMS analysis.

Sequence of Tryptophan 2,3-dioxygenase (P48776 whole entry): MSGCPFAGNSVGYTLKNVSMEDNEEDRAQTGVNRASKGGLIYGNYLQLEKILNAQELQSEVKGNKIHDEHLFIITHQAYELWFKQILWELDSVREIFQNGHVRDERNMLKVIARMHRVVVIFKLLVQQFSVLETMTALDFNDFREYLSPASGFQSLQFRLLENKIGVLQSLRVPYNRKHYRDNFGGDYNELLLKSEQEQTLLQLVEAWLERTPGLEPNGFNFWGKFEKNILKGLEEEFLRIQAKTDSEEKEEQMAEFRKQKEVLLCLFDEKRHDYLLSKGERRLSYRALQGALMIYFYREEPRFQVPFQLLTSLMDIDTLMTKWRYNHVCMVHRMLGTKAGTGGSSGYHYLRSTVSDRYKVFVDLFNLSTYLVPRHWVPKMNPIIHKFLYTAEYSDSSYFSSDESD
Sequence of Indoleamine 2,3-dioxygenase 1 (Mus musculus, UniProt P28776) (P28776 whole entry): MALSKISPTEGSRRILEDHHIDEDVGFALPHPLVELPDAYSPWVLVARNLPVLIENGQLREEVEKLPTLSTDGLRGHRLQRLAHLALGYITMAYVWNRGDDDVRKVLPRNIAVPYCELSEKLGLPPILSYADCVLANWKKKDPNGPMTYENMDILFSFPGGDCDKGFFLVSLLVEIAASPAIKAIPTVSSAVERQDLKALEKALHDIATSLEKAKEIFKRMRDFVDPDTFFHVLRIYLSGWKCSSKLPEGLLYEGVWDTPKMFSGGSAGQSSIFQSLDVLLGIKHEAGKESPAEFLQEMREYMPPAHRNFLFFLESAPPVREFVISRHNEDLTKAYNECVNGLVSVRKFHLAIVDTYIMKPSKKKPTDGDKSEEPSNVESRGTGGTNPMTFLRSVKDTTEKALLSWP

As a reminder, the pIC50 is −log10 of the IC50, conventionally taken in molar units. As for `CC(=O)N1CCN(c2ccc(OCC3COC(Cn4ccnc4)(c4ccc(Cl)cc4Cl)O3)cc2)CC1` (stereo not given) [KETOCONAZOLE], in data set [1], the pIC50 was 5.19.

As usually defined, the pKd is −log10 of the Kd, conventionally taken in molar units. For orientation: inhibition means the share of the control response that was lost under treatment. Regarding `O=C(NCc1cccc(Cn2cnc3ccccc32)c1)c1cc(Br)c[nH]1`, the pKd in [2] was 6.26. Further, the inhibition entry (in the data set with Mus musculus [3]; in data set [26]) was “Active” each time. Also, the negative-log IC50 (pIC50) in data set [4] was 4.17; in data set [14], 6.22; in [15], 7.37; in [16], 7.68; in data set [17], 7.85; in data set [18], 7.19. For the same compound, the figures for the pIC50 in data set [19] and in data set [20] were 5.26 and 7.90, respectively. In addition, the inhibition result with Mus musculus [5] was “inactive”. For the same compound, the Drug metabolism entry in [6] and in data set [7] was “Metabolite_Detected” in each case. Also, the remaining at 1 h, 50 µM in data set [8] and in data set [28] was 32% in each case. Besides, the Ratio IC50 in data set [9], in [10], in data set [11], in data set [12] and in data set [13] was above 1 in each case. Further, the inhibition in [21] was above 30%; in data set [23] it was 96%. The viability at 48 h, 1 µM in data set [22] fell in the range of 85 to 100%. Further, the Activity entry in the data set on Monocyte [24], with Monocyte [25] and with Monocyte [27] was “Non-Toxic” throughout.

The term Vd denotes the apparent volume that relates the amount in the body to the concentration in plasma or blood. High values mean wide distribution into tissue, low ones little distribution into tissue. One may read the Cmax as the highest concentration seen after dosing. For `O=C(NCc1cccc(Cn2cnc3ccccc32)c1)c1cc2ccccc2[nH]1`, the “inhibition (INH)” value in data set [4] (rat, microsomes, 0.25 h) is “Not Active”. Moreover, the Drug metabolism entry in data set [6] and in [7] was “Metabolite_Detected” throughout. In addition, the remaining at 1 h, 50 µM in data set [8] and in data set [28] was 65% in each case. Further, the Ratio IC50 was 1.9 in data set [12] and above 1000 in the data set listed under Mus musculus [33]. Further, the pIC50 in data set [14] is 6.85; in data set [16] it was 7.08; in data set [19] it was 4.88; in data set [20] it was 8.03; in [29], 7.14. Besides, in data set [22], the viability at 48 h, 1 µM stood at 99%. Further, the inhibition in data set [23] was determined as 94%. Also, the Activity result in the data set with Monocyte [24], in the data set with Monocyte [25] and in the data set on Monocyte [27] was “Non-Toxic” throughout. Moreover, the inhibition entry (in [26]; in the data set with Mus musculus [34]) was “Active” in each case. In data set [30], this compound registered a t1/2 of 39 min. Besides, the Vd in data set [31] is 6.6 L/kg. The same compound had a Cmax in data set [32] of 2680 ng/mL.
